# Experimental data gathered from unrelated publications.
# MAPK14: Mitogen-activated protein kinase 14 (MAPK14, Homo sapiens, UniProt Q16539)
# MAPK14 T106M: Mitogen-activated protein kinase 14 (MAPK14, Homo sapiens, UniProt Q16539, T106M)
SMILES,target,test,conditions,quantity,result
O=C(NCCCC1CCCCC1)c1ccc(CNC(=O)c2cnn(-c3ccccc3)c2C(F)(F)F)cc1,MAPK14,"cell-free assay, competition with immobilised ligand",0.1 µM,remaining binding,100%
CC(C)(O)[C@H]1CC[C@H](Nc2ccc3ncc(-c4cccc(C(F)(F)F)c4)n3n2)CC1,MAPK14,"enzyme activity, inhibitor",1 µM,remaining activity,86.4%
CC(C)(C)c1nc2c(s1)c1nc(N)ncc1c1ccc(NS(=O)(=O)c3c(F)cccc3F)c(F)c12,MAPK14,"enzyme activity, inhibitor, radiometric",1 µM,remaining activity,96%
Nc1nc(Nc2ccccc2)sc1C(=O)c1c(F)cccc1F,MAPK14,"enzyme activity, inhibitor",10 µM,remaining activity,8%
Cc1ccc(C(=O)Nc2ccc(CN3CCN(C)CC3)c(C(F)(F)F)c2)cc1C#Cc1cnc2cccnn12,MAPK14,"enzyme activity, inhibitor",23.5 nM,remaining activity,29%
O=C(Nc1cnn(-c2csc(C(=O)NC3COC3)c2)c1)Nc1ccccc1Cl,MAPK14,"enzyme activity, inhibitor",5 µM,remaining activity,142%
CCN(CC)CCNC(=O)c1c(C)[nH]c(/C=C2\C(=O)Nc3ccc(F)cc32)c1C,MAPK14 T106M,"enzyme activity, inhibitor",10 µM,inhibition,9%
Nc1nc(NC2CCCCC2)sc1C(=O)c1ccccc1,MAPK14,"enzyme activity, inhibitor",10 µM,remaining activity,24%
CC1=C(C#N)[C@@H](c2ccc3[nH]nc(C)c3c2)C(C#N)=C(c2ccc(Cl)cc2)N1,MAPK14,"cell-free assay, competition with immobilised ligand",1 µM,remaining binding,100%
Cc1ccc(Nc2nccc(N(C)c3ccc4c(C)n(C)nc4c3)n2)cc1S(N)(=O)=O,MAPK14,"enzyme activity, inhibitor",0.3 µM,inhibition,6%
Cc1cc(NC(=O)c2cccc(S(F)(F)(F)(F)F)c2)cc(-n2ccn3nc(-c4cccnc4)cc23)c1,MAPK14,"cell-free assay, competition with immobilised ligand",1 µM,remaining binding,100%
O=C1NC(=O)c2cc(Nc3ccc(F)cc3)c(Nc3ccc(F)cc3)cc21,MAPK14,cell-free assay,0.5 µM,remaining signal,88.3%
Cc1sc(C(=O)NC2COC2)cc1-n1cc(NC(=O)Nc2c(F)cccc2Cl)cn1,MAPK14,"enzyme activity, inhibitor",10 µM,remaining activity,93.2%
CSc1cccnc1N1CCN(Cc2nc3ccccc3[nH]2)CC1,MAPK14,"cell-free assay, competition with immobilised ligand",1 µM,remaining binding,100%
CN(C)C1CCN(CC#Cc2nn(C3CCCC3)c3nc(NCc4ccccc4)ncc23)C1 (stereo not drawn),MAPK14,"enzyme activity, inhibitor, FRET",10 µM,inhibition,4%
Cc1cnc(NC2CCOCC2)nc1-n1cnc(C(=O)NC(CN)c2cc(F)cc(Cl)c2)c1 (stereo not drawn),MAPK14,"enzyme activity, inhibitor, radiometric",1 µM,remaining activity,77%
Cc1c(C(=O)O)cc(-c2ccc(C3CCNCC3)cc2)c2ccc(-c3ccc(C(F)(F)F)cc3)cc12,MAPK14,"binding, competition with immobilised ligand",1 µM,remaining binding,100%
Cc1ccc(NC(=O)c2ccc(C)c(C(F)(F)F)c2)cc1C#Cc1nn(C2CCC(O)CC2)c2ncnc(N)c12 (stereo not drawn),MAPK14 T106M,"enzyme activity, inhibitor",10 µM,remaining activity,88%
CN([C@@H]1CCc2c(CC(=O)O)c3cc(S(C)(=O)=O)ccc3n2C1)S(=O)(=O)c1ccc(F)cc1,MAPK14,"cell-free assay, competition with immobilised ligand",1 µM,remaining binding,100%
COc1cc(Nc2cnc(C#N)c(O[C@H](C)CN(C)C)n2)ncc1-c1cnn(C)c1,MAPK14,"enzyme activity, inhibitor, radiometric",10 µM,remaining activity,85%
Oc1ccc(-c2nc(-c3ccncc3)c(-c3ccc(F)cc3)[nH]2)cc1,MAPK14,cell-free assay,0.5 µM,remaining signal,7.42%
FC(F)c1nc2ccccc2n1-c1nc(N2CCOCC2)nc(N2CCOCC2)n1,MAPK14,"enzyme activity, inhibitor",10 µM,remaining activity,89%
O=C1Nc2ccc(Cl)cc2C1=Cc1cc(Cl)c(O)c(Cl)c1,MAPK14,cell-free assay,0.5 µM,remaining signal,74.6%
N#CC1(c2ccccn2)CCN(Cc2cc(C(=O)N3CCCC3)c(=O)n3ccccc23)CC1,MAPK14,"cell-free assay, competition with immobilised ligand",1 µM,remaining binding,86%
CNC(=O)c1cc(Oc2ccc(NC(=O)Nc3ccc(Cl)c(C(F)(F)F)c3)cc2)ccn1,MAPK14 T106M,"enzyme activity, inhibitor",10 µM,inhibition,90%
Cc1cc(NC(=O)c2cccc3cc(-c4cccc5[nH]nc(N)c45)ccc23)ccc1F,MAPK14 T106M,"enzyme activity, inhibitor",0.1 µM,activity vs control,96%
Cc1cc(-n2nc(Cc3cc(F)cc(C(F)(F)F)c3)nc2C)ccc1C(N)=O,MAPK14,"cell-free assay, competition with immobilised ligand",1 µM,remaining binding,95%
